From ChEMBL document CHEMBL1641377, “Discovery of novel, potent, selective, and orally active human glucagon receptor antagonists containing a pyrazole core” (Bioorg Med Chem Lett, 2011)
Active and inactive are the calls of the source. The calls are words filed in the database; no cut-off is given here.

How the values were obtained:
Mus musculus [1] = experiment: Antidiabetic activity in transgenic mouse expressing human GCGR assessed as inhibition of glucagon-induced blood glucose excursion at 30 mg/kg, po administered 60 mins before glucagon challenge measured after 48 mins; assay type: functional, organism-based; set-up: dose 30 mg/kg
Summary of the method: (§1)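 hGCGR transgenic mice (only functional receptor is human GCGR), 9 per group, given compound orally, then glucagon 15 µg/kg IP 60 min later (one arm dosed 30 mpk three hours before challenge); blood glucose monitored at 12, 24, 36 and 48 min after glucagon.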

Mus musculus [2] = experiment: Antidiabetic activity in transgenic mouse expressing human GCGR assessed as inhibition of glucagon-induced blood glucose excursion at 10 mg/kg, po administered 60 mins before glucagon challenge measured after 48 mins; assay type: functional, organism-based; set-up: dose 10 mg/kg; summary of the method: as §1
Glucagon receptor [3] = molecular target: T1, Glucagon receptor (Homo sapiens, UniProt P47871); experiment: Displacement of [125I]glucagon from human GCGR expressed in CHO cells; assay type: cell-based
Summary of the method: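 Binding inhibition of 125I-glucagon to human GCGR expressed in CHO cell membranes; IC50 reported, n given where replicated.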

Glucagon receptor [4] = molecular target: T1, Glucagon receptor; experiment: Antagonist activity at human GCGR expressed in CHO cells assessed as inhibition of glucagon-induced cAMP accumulation; assay type: functional, cell-based
Summary of the method: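 Inhibition of glucagon-induced cAMP accumulation in CHO cells transfected with human GCGR; IC50 derived, n given where replicated.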

[5] = molecular target: T2, Gastric inhibitory polypeptide receptor (Homo sapiens, UniProt P48546); experiment: Antagonist activity at human GIPR expressed in CHO cells assessed as inhibition of glucagon-induced cAMP accumulation; assay type: functional, cell-based
T2 sequence (P48546 whole entry): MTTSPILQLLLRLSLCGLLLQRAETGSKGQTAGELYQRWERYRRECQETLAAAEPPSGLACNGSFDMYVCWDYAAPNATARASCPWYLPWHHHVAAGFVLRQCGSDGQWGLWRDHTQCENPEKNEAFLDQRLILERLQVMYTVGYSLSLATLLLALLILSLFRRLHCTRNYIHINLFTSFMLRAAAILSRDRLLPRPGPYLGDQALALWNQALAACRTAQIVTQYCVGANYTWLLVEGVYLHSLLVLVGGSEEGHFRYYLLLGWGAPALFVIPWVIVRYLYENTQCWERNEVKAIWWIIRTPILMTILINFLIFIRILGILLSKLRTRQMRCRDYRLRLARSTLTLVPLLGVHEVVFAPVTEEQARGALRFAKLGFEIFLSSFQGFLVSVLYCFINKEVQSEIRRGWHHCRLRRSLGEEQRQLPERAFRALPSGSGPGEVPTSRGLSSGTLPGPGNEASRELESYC

[6] = molecular target: T3, Gastric inhibitory polypeptide receptor (Homo sapiens) (UniProt P48546); experiment: Antagonist activity at human GIPR expressed in CHO cells assessed as inhibition of glucagon-induced cAMP accumulation at 10 uM; assay type: functional, cell-based
T3 sequence (whole entry): T2 sequence (P48546 whole entry)

[7] = Blood clearance in po dosed mouse; assay type: ADME, organism-based
[8] = Half life in po dosed mouse; assay type: ADME, organism-based; conditions: in vivo
Mus musculus [9] = experiment: Dose normalized AUC in po dosed mouse; assay type: ADME, organism-based; conditions: in vivo

T1 sequence (P47871 whole entry): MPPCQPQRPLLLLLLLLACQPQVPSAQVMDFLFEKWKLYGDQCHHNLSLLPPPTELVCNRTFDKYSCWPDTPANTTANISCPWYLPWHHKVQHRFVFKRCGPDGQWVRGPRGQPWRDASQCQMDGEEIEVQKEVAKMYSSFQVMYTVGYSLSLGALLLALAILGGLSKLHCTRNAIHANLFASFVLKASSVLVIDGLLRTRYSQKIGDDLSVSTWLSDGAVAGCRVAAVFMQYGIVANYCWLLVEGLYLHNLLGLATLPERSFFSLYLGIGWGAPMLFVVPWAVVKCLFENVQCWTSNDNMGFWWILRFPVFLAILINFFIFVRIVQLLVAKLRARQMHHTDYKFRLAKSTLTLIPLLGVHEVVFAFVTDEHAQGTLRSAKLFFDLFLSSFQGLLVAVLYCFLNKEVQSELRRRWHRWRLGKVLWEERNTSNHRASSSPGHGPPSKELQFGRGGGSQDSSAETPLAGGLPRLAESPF

Compound	IC50 (Glucagon receptor [3]) [nM]	IC50 [5] [nM]	inhibition [6] [%]	also measured
CC(C)(C)[C@H]1CC[C@H](c2cc(-c3ccc(OC(F)(F)F)cc3)nn2Cc2ccc(C(=O)Nc3nn[nH]n3)cc2)CC1	–	–	–	inhibition (Mus musculus [1]): Active; inhibition (Mus musculus [2]): Active
O=C(Nc1nnn[nH]1)c1ccc(Cn2nc(-c3cc(Cl)cc(Cl)c3)cc2-c2ccc(OC(F)(F)F)cc2)cc1	39	7100	–	IC50 (Glucagon receptor [4]): 44 nM
O=C(NCc1nn[nH]n1)c1ccc(Cn2nc(-c3cc(Cl)cc(Cl)c3)cc2-c2ccc(OC(F)(F)F)cc2)cc1	–	–	–	inhibition (Mus musculus [2]): inactive
O=C(O)CCNC(=O)c1ccc(Cc2cc(-c3ccc(OC(F)(F)F)cc3)n(C3CCCCC3)n2)cc1	1700	–	–	–
O=C(NC[C@@H](O)C(=O)O)c1ccc(Cn2nc(-c3cc(Cl)cc(Cl)c3)cc2-c2ccc(OC(F)(F)F)cc2)cc1	28	> 25000	–	–
CC(c1ccc(Cl)cc1)c1cc(-c2ccc(OC(F)(F)F)cc2)nn1Cc1ccc(C(=O)NCCC(=O)O)cc1 (stereo unspecified)	730	–	22	–
CC(C)(C)[C@H]1CC[C@H](c2cc(-c3ccc(OC(F)(F)F)cc3)nn2Cc2ccc(C(=O)Nc3nnn[nH]3)cc2)CC1	63	5700	–	IC50 (Glucagon receptor [4]): 170 nM
O=C(Nc1nn[nH]n1)c1ccc(Cn2nc(-c3ccc(OC(F)(F)F)cc3)cc2C2CCCCC2)cc1	120	2100	–	IC50 (Glucagon receptor [4]): 160 nM; CL/F [7]: 8.2 mL/min/kg; half-life [8]: 2.7 h; AUC (Mus musculus [9]): 1.5 µM·kg·h/mg
CC(c1ccc(C(=O)NCCC(=O)O)cc1)n1nc(-c2ccc(OC(F)(F)F)cc2)cc1-c1ccc(OC(F)(F)F)cc1 (stereo unspecified)	250	–	46	–
O=C(Nc1nn[nH]n1)c1ccc(Cc2cnn(-c3ccc(OC(F)(F)F)cc3)c2C2CCCCC2)cc1	16000	> 20000	–	–
CC(c1ccc(Cl)cc1)c1cc(-c2ccc(OC(F)(F)F)cc2)n(Cc2ccc(C(=O)Nc3nn[nH]n3)cc2)n1 (stereo unspecified)	430	–	20	–
O=C(O)CCNC(=O)c1ccc(Cn2nc(-c3ccc(OC(F)(F)F)cc3)cc2-c2cc(Cl)cc(Cl)c2)cc1	95	–	21	IC50 (Glucagon receptor [4]): 230 nM
O=C(Nc1nn[nH]n1)c1ccc(Cn2nc(C3CCCCC3)cc2-c2ccc(OC(F)(F)F)cc2)cc1	810	910	–	–
O=C(O)CCCNC(=O)c1cccc(Cn2nc(-c3ccc(OC(F)(F)F)cc3)cc2-c2ccc(OC(F)(F)F)cc2)c1	1100	–	49	–
O=C(O)CCCNC(=O)c1ccc(Cn2nc(-c3ccc(OC(F)(F)F)cc3)cc2-c2ccc(OC(F)(F)F)cc2)cc1	1100	–	15	–
CS(=O)(=O)c1ccc(-c2cc(-c3ccc(OC(F)(F)F)cc3)n(Cc3ccc(C(=O)Nc4nn[nH]n4)cc3)n2)cc1	–	–	45	–
O=C(O)CCNC(=O)c1ccc(Cn2nc(-c3ccc(OC(F)(F)F)cc3)cc2-c2ccc(OC(F)(F)F)cc2)cc1	490	–	–	IC50 (Glucagon receptor [4]): 370 nM
CC(C)(C)[C@H]1CC[C@H](N(Cc2ccc(C(=O)NCCC(=O)O)cc2)C(=O)Nc2ccc(OC(F)(F)F)cc2)CC1	21	1300	–	IC50 (Glucagon receptor [4]): 140 nM
O=C(Nc1nnn[nH]1)c1ccc(Cc2cn(-c3ccc(OC(F)(F)F)cc3)nc2C2CCCCC2)cc1	5300	> 10000	–	–
CS(=O)(=O)c1ccc(-c2cc(-c3ccc(OC(F)(F)F)cc3)n(Cc3ccc(C(=O)NCCC(=O)O)cc3)n2)cc1	2700	–	43	–
CS(=O)(=O)c1ccc(-c2cc(-c3ccc(OC(F)(F)F)cc3)nn2Cc2ccc(C(=O)Nc3nnn[nH]3)cc2)cc1	220	–	–	–
CN(CCC(=O)O)C(=O)c1ccc(Cn2nc(-c3ccc(OC(F)(F)F)cc3)cc2-c2ccc(OC(F)(F)F)cc2)cc1	7200	–	9	–

Compound	IC50 (Glucagon receptor [3]) [nM]	IC50 [5] [nM]	inhibition [6] [%]	also measured
O=C(O)CCNC(=O)c1ccc(Cc2cn(-c3ccc(OC(F)(F)F)cc3)nc2C2CCCCC2)cc1	1200	7400	–	–
O=C(O)CCNC(=O)c1cccc(Cn2nc(-c3ccc(OC(F)(F)F)cc3)cc2-c2ccc(OC(F)(F)F)cc2)c1	330	–	73	–
O=C(Nc1nnn[nH]1)c1ccc(Cn2nc(-c3ccc(OC(F)(F)F)cc3)cc2-c2cc(Cl)cc(Cl)c2)cc1	36	3000	–	IC50 (Glucagon receptor [4]): 35 nM
O=C(O)CCNC(=O)c1ccc(Cn2nc(-c3ccc(OC(F)(F)F)cc3)cc2C2CCCCC2)cc1	3800	2800	–	–
O=C(Nc1nn[nH]n1)c1ccc(Cn2nc(-c3ccc(OC(F)(F)F)cc3)cc2-c2ccc(OC(F)(F)F)cc2)cc1	43	–	46	IC50 (Glucagon receptor [4]): 47 nM; inhibition (Mus musculus [1]): Active; inhibition (Mus musculus [2]): Active
CS(=O)(=O)c1ccc(-c2cc(-c3ccc(OC(F)(F)F)cc3)nn2Cc2ccc(C(=O)Nc3nn[nH]n3)cc2)cc1	–	–	36	–
O=C(O)CCNC(=O)c1ccc(Cc2cnn(-c3ccc(OC(F)(F)F)cc3)c2C2CCCCC2)cc1	7200	> 25000	–	–
O=C(O)CCNC(=O)c1ccc(Cc2cc(-c3ccc(OC(F)(F)F)cc3)nn2C2CCCCC2)cc1	2900	–	39	–
O=C(O)CNC(=O)c1cccc(Cn2nc(-c3ccc(OC(F)(F)F)cc3)cc2-c2ccc(OC(F)(F)F)cc2)c1	2900	–	34	–
O=C(O)CNC(=O)c1ccc(Cn2nc(-c3ccc(OC(F)(F)F)cc3)cc2-c2ccc(OC(F)(F)F)cc2)cc1	3000	–	-3	IC50 (Glucagon receptor [4]): 1300 nM
CC(c1ccc(Cl)cc1)c1cc(-c2ccc(OC(F)(F)F)cc2)n(Cc2ccc(C(=O)NCCC(=O)O)cc2)n1 (stereo unspecified)	2400	–	0	–
CC(C)(C)[C@H]1CC[C@H](c2cc(-c3ccc(OC(F)(F)F)cc3)nn2Cc2ccc(C(=O)NCCC(=O)O)cc2)CC1	480	–	6	–
O=C(Nc1nn[nH]n1)c1cccc(Cn2nc(-c3ccc(OC(F)(F)F)cc3)cc2-c2ccc(OC(F)(F)F)cc2)c1	1100	–	2	–
CS(=O)(=O)c1ccc(-c2cc(-c3ccc(OC(F)(F)F)cc3)n(Cc3ccc(C(=O)Nc4nnn[nH]4)cc3)n2)cc1	570	–	–	–
O=C(Nc1nn[nH]n1)c1ccc(Cc2cc(-c3ccc(OC(F)(F)F)cc3)nn2C2CCCCC2)cc1	4200	–	42	–
CC(c1ccc(Cl)cc1)c1cc(-c2ccc(OC(F)(F)F)cc2)nn1Cc1ccc(C(=O)Nc2nn[nH]n2)cc1 (stereo unspecified)	520	–	21	–
O=C(NCc1nnn[nH]1)c1ccc(Cn2nc(-c3cc(Cl)cc(Cl)c3)cc2-c2ccc(OC(F)(F)F)cc2)cc1	120	> 10000	–	–
CS(=O)(=O)c1ccc(-c2cc(-c3ccc(OC(F)(F)F)cc3)nn2Cc2ccc(C(=O)NCCC(=O)O)cc2)cc1	1200	–	31	–
O=C(Nc1nn[nH]n1)c1ccc(Cn2nc(-c3cc(Cl)cc(Cl)c3)cc2-c2ccc(OC(F)(F)F)cc2)cc1	–	–	–	inhibition (Mus musculus [1]): Active; inhibition (Mus musculus [2]): inactive
O=C(Nc1nn[nH]n1)c1ccc(Cc2cc(-c3ccc(OC(F)(F)F)cc3)n(C3CCCCC3)n2)cc1	2900	–	50	–
CC(c1ccc(C(=O)Nc2nnn[nH]2)cc1)n1nc(-c2ccc(OC(F)(F)F)cc2)cc1-c1ccc(OC(F)(F)F)cc1 (stereo unspecified)	130	6000	–	–
CC(C)(C)[C@H]1CC[C@H](N(Cc2ccc(C(=O)Nc3nn[nH]n3)cc2)C(=O)Nc2ccc(OC(F)(F)F)cc2)CC1	3.2	45	–	IC50 (Glucagon receptor [4]): 46 nM
